The record followed here is ChEMBL document CHEMBL1150793, “In vitro susceptibilities of 217 clinical isolates of zygomycetes to conventional and new antifungal agents” (2007).

The structures appear in SMILES notation. Converted amounts (≈) assume the structure as drawn. The source made the active and inactive calls. No cut-off for these calls is given here.

Assay [1] concerns Rhizopus. The experiment in a line: Antimicrobial activity against Rhizopus sp. after 24 hrs. The format is functional. The method in brief: (§1)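 Broth microdilution of clinical isolates following CLSI M38-A for filamentous fungi. The polyene and echinocandin agents were tested in antibiotic medium 3, and the other agents in RPMI 1640. Plates were incubated 24 h at 35°C and end points read visually. The echinocandin end point was the minimal effective concentration (MEC); the others were MICs.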

Assay [2] deals with Rhizopus arrhizus. Put plainly: Antimicrobial activity against Rhizopus arrhizus after 24 hrs. The assay is classed as functional. The gist of the method: (§2)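 Clinical zygomycete isolates tested by broth microdilution in microtiter format, in essential agreement with CLSI M38-A for filamentous fungi. The polyene and echinocandin were tested in antibiotic medium 3, and the other agents in RPMI 1640. Plates were incubated for 24 h at 35°C, and end points were read visually. The echinocandin end point was taken as the minimal effective concentration.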

In assay [3] the test system is Rhizopus microsporus var. rhizopodiformis. Put plainly: Antimicrobial activity against Rhizopus microsporus var. rhizopodiformis after 24 hrs. The format is functional. The gist of the method:
as §1

For assay [4], the system named is Mucor. The experiment in a line: Antimicrobial activity against Mucor sp. after 24 hrs. The assay is classed as functional. The gist of the method:
as §1

For assay [5], the system named is Absidia. Put plainly: Antimicrobial activity against Absidia sp. after 24 hrs. The assay is classed as functional, organism-based. The gist of the method:
as §2

In assay [6] the test system is Mucor circinelloides. Put plainly: Antimicrobial activity against Mucor circinelloides after 24 hrs. The format is functional. The gist of the method: as §2
For assay [7], the system named is Rhizomucor. Put plainly: Antimicrobial activity against Rhizomucor sp. after 24 hrs. The format is functional. The method in brief: as §2
For assay [8], the system named is Lichtheimia corymbifera. Put plainly: Antimicrobial activity against Absidia corymbifera after 24 hrs. The format is functional. The gist of the method: as §2
Assay [9] has as its system Cunninghamella. Put plainly: Antimicrobial activity against Cunninghamella sp. after 24 hrs. The assay is classed as functional. The method in brief: as §2
For assay [10], the system named is Apophysomyces elegans. The experiment in a line: Antimicrobial activity against Apophysomyces elegans after 24 hrs. The assay is classed as functional. The method in brief: as §2
The test system of assay [11] is Rhizopus. The experiment in a line: Antimicrobial activity against Rhizopus sp. assessed as percent of susceptible isolates after 24 hrs. The format is functional.
The test system of assay [12] is Rhizopus arrhizus. The experiment in a line: Antimicrobial activity against Rhizopus arrhizus assessed as percent of susceptible isolates after 24 hrs. The format is functional.
Assay [13] relates to Rhizopus microsporus var. rhizopodiformis. Put plainly: Antimicrobial activity against Rhizopus microsporus var. rhizopodiformis assessed as percent of susceptible isolates after 24 hrs. The format is functional.
Assay [14] relates to Mucor. The experiment in a line: Antimicrobial activity against Mucor sp. after assessed as percent of susceptible isolates after 24 hrs. The format is functional.
Assay [15] relates to Mucor circinelloides. The experiment in a line: Antimicrobial activity against Mucor circinelloides assessed as percent of susceptible isolates after 24 hrs. The assay is classed as functional.
The test system of assay [16] is Cunninghamella. Put plainly: Antimicrobial activity against Cunninghamella sp. assessed as percent of susceptible isolates after 24 hrs. The format is functional.
In assay [17] the test system is Rhizomucor. Put plainly: Antimicrobial activity against Rhizomucor sp. assessed as percent of susceptible isolates after 24 hrs. The assay is classed as functional.
Assay [18] deals with Absidia. Put plainly: Antimicrobial activity against Absidia sp. assessed as percent of susceptible isolates after 24 hrs. The assay is classed as functional.
For assay [19], the system named is Lichtheimia corymbifera. Put plainly: Antimicrobial activity against Absidia corymbifera assessed as percent of susceptible isolates after 24 hrs. The assay is classed as functional.
Assay [20] has as its system Apophysomyces elegans. The experiment in a line: Antimicrobial activity against Apophysomyces elegans assessed as percent of susceptible isolates after 24 hrs. The assay is classed as functional.
Assay [21] relates to Rhizopus microsporus var. microsporus. Put plainly: Antimicrobial activity against Rhizopus microsporus var. microsporus assessed as percent of susceptible isolates after 24 hrs. The assay is classed as functional.

Turning to `CC(=O)N1CCN(c2ccc(OCC3COC(Cn4ccnc4)(c4ccc(Cl)cc4Cl)O3)cc2)CC1` (configuration not stated) [KETOCONAZOLE], the MIC50 (in general, the lowest concentration that inhibits either 50% of growth or 50% of the strains tested, depending on the study) in [1] is 1 µg/mL (≈ 1.88 µM). In addition, the result in assay [2], in assay [3], in [4], in assay [5], in assay [6] and in [7] was inactive. The outcome in assay [8], in assay [9] and in assay [10] was inactive. For the same compound, the Activity in assay [11] was 83%; in assay [12], 0%; in [13], 0%; in [14] it was 33%; in [15] it was 0%; in assay [16], 0%.

As for `Nc1nc(=O)[nH]cc1F` [FLUCYTOSINE], the outcome in assay [1], in assay [2], in [3], in [6] and in assay [9] was inactive. The MIC50 in assay [4] is more than 64 µg/mL. In addition, the Activity in assay [11], in [12], in [13], in assay [14], in assay [15] and in assay [16] was 0% in each case.

As to `CC[C@@H]([C@H](C)O)n1ncn(-c2ccc(N3CCN(c4ccc(OC[C@@H]5CO[C@@](Cn6cncn6)(c6ccc(F)cc6F)C5)cc4)CC3)cc2)c1=O` [POSACONAZOLE], the MIC50 came to 0.25 µg/mL (≈ 0.357 µM) in assay [1]; 0.25 µg/mL (≈ 0.357 µM) in assay [2]; 0.25 µg/mL (≈ 0.357 µM) in [3]; 0.5 µg/mL (≈ 0.713 µM) in [4]; 0.5 µg/mL (≈ 0.713 µM) in assay [9]; 0.03 µg/mL (≈ 0.0428 µM) in [10]. The MIC90 – broadly, an inhibitory concentration at the 90% level, which refers to growth in some studies and to a panel of isolates in others – in [1] was determined as 1 µg/mL (≈ 1.43 µM); in assay [2] it was 1 µg/mL (≈ 1.43 µM); in assay [4], 2 µg/mL (≈ 2.85 µM). Moreover, the result in assay [5], in assay [6], in [7] and in assay [8] was inactive. Moreover, the Activity in assay [11] was 80%; in assay [12], 64%; in assay [13], 78%; in assay [14] it was 70%; in assay [15] it was 0%; in assay [17], 67%. The Activity in [18] is 100%; in assay [19], 100%; in [16] it was 75%; in [20] it was 83%.

Turning to `CCC(C)n1ncn(-c2ccc(N3CCN(c4ccc(OC[C@H]5CO[C@](Cn6cncn6)(c6ccc(Cl)cc6Cl)O5)cc4)CC3)cc2)c1=O` (some centres not stated) [ITRACONAZOLE], the MIC50 was 0.5 µg/mL (≈ 0.709 µM) in [1]; 0.5 µg/mL (≈ 0.709 µM) in assay [2]; 0.5 µg/mL (≈ 0.709 µM) in [3]; 0.5 µg/mL (≈ 0.709 µM) in assay [4]; 1 µg/mL (≈ 1.42 µM) in assay [9]; 0.125 µg/mL (≈ 0.177 µM) in [10]. The MIC90 is 4 µg/mL (≈ 5.67 µM) in assay [1] and more than 8 µg/mL in assay [4]. Besides, the result in assay [5], in [6], in assay [7] and in assay [8] was inactive. Further, the Activity is 62% in [11]; 50% in [12]; 60% in [13]; 0% in [21]; 57% in assay [14]; 0% in assay [15]. Also, the Activity worked out at 67% in assay [17]; 50% in assay [18]; 100% in assay [19]; 29% in [16]; 80% in [20].

As for `C[C@@H]1[C@H](O)[C@@H](C)/C=C/C=C/C=C/C=C/C=C/C=C/C=C/[C@H](O[C@@H]2O[C@H](C)[C@@H](O)[C@H](N)[C@@H]2O)C[C@@H]2O[C@](O)(C[C@@H](O)C[C@@H](O)[C@H](O)CC[C@@H](O)C[C@@H](O)CC(=O)O[C@H]1C)C[C@H](O)[C@H]2C(=O)O` [AMPHOTERICIN B], the MIC50 in [1] stood at 0.25 µg/mL (≈ 0.271 µM); in assay [2], 0.25 µg/mL (≈ 0.271 µM); in [3], 0.25 µg/mL (≈ 0.271 µM); in [4] it was 0.25 µg/mL (≈ 0.271 µM); in [6] it was 0.25 µg/mL (≈ 0.271 µM); in assay [7] it was 0.125 µg/mL (≈ 0.135 µM). Further, the MIC50 was 0.25 µg/mL (≈ 0.271 µM) in assay [8], 1 µg/mL (≈ 1.08 µM) in assay [9] and 0.125 µg/mL (≈ 0.135 µM) in assay [10]. Further, the MIC90 was determined as 0.5 µg/mL (≈ 0.541 µM) in [1], 0.25 µg/mL (≈ 0.271 µM) in assay [2], 0.25 µg/mL (≈ 0.271 µM) in assay [3] and 0.5 µg/mL (≈ 0.541 µM) in assay [4]. The result in [5] was inactive. Moreover, the Activity in assay [11] turned out to be 100%; in [12] it was 100%; in [13] it was 100%; in assay [21], 100%; in assay [14] it was 94%; in [15], 100%. The Activity was 100% in assay [17]; 100% in assay [18]; 100% in assay [19]; 63% in [16]; 100% in [20].

Turning to `C[C@@H](c1ncncc1F)[C@](O)(Cn1cncn1)c1ccc(F)cc1F` [VORICONAZOLE], the MIC50 was 8 µg/mL (≈ 22.9 µM) in assay [1], more than 8 µg/mL in [2], more than 8 µg/mL in assay [4] and more than 8 µg/mL in assay [9]. Besides, the MIC90 in assay [1], in assay [4] and in assay [9] was more than 8 µg/mL each time. For the same compound, the Antimicrobial activity result in [3] was “inactive”. In addition, the result in [5], in assay [6], in [7] and in [8] was inactive. Moreover, the Activity in assay [11] worked out at 5%; in assay [12] it was 0%; in assay [13], 0%; in [14], 0%; in assay [15], 0%; in assay [17], 0%. Further, the Activity in assay [18] stood at 0%; in assay [19] it was 0%; in assay [16], 10%; in assay [20], 100%.

Turning to `CC[C@H](C)C[C@H](C)CCCCCCCCC(=O)N[C@H]1C[C@@H](O)[C@@H](NCCN)NC(=O)[C@@H]2[C@@H](O)CCN2C(=O)[C@H]([C@H](O)CCN)NC(=O)[C@H]([C@H](O)[C@@H](O)c2ccc(O)cc2)NC(=O)[C@@H]2C[C@@H](O)CN2C(=O)[C@H]([C@@H](C)O)NC1=O` [CASPOFUNGIN], the MIC50 in assay [1], in [2], in assay [3] and in assay [4] was more than 16 µg/mL each time. Moreover, the MIC90 in [1] and in [4] was more than 16 µg/mL throughout. Moreover, the outcome in assay [5], in assay [6], in [7], in [8], in assay [9] and in assay [10] was inactive. For the same compound, the Activity in assay [11], in [12], in assay [13], in [14], in [15] and in assay [17] was 0% in each case. Moreover, the Activity in assay [18], in [19], in [16] and in assay [20] was 0% in each case.

For `OC(Cn1cncn1)(Cn1cncn1)c1ccc(F)cc1F` [FLUCONAZOLE], the MIC50 in [1] and in assay [4] was more than 64 µg/mL each time. This compound also had an MIC90 in assay [1] of more than 64 µg/mL. Further, the result in assay [2], in [5], in assay [6], in [7], in assay [8] and in [9] was inactive. Moreover, the outcome in assay [10] was inactive. The Antimicrobial activity result in [3] is “inactive”. The Activity in assay [11], in assay [12], in assay [13], in assay [14], in assay [15] and in assay [17] was 0% throughout. In addition, the Activity in assay [16] and in assay [20] was 0% throughout.
